Compound activity as filed in PubChem BioAssay.
SENP1 inh: human SENP1 catalytic domain inhibitors, primary screen, biochemical, FRET, uHTS; AID 624204, 2012; recombinant SENP1 catalytic domain, CyPet-SUMO1-YPet FRET cleavage; Sentrin-specific protease 1 (Homo sapiens), Q9P0U3; actives 0.21% (n = 360,000); inhibition, % at 10 µM;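 active = inhibition at least 30% at 10 µM, raw YFP signal under a set limit, fluorescence ratio 0.5 to 1.5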;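 note: 0% = enzyme with DMSO and 100% = no enzyme wells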
Target sequence (Q9P0U3 419-644 limits assumed): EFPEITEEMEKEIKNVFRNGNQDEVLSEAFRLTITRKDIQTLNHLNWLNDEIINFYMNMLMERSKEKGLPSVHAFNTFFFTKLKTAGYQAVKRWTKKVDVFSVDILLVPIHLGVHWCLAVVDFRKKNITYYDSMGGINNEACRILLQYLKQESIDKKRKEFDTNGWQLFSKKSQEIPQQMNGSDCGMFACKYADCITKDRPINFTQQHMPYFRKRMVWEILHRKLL
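Test system: recombinant human SENP1 catalytic domain, His6-tagged / Medium: pH 8 Tris buffer with EDTA, NaCl, BME, BSA, NP40, catalase / Also added: SUMO1 FRET substrate flanked by Cypet and Ypet, 25 nM / Times: 50 min reaction at room temperature / Signal: FRET, CFP and YFP emission / Control set: no-enzyme low control and enzyme-plus-DMSO high control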
Arrestin-AP2 inh: inhibitors of beta-arrestin/AP2 binding, primary screen, biochemical, GPCR trafficking, flow cytometry. beta-arrestin 1 C-terminal peptide binding to AP2 beta2-adaptin appendage (human). FITC-arrestin peptide / GST-AP2 beads; AP2 beta2 appendage carries R879A mutation. inhibition, % at 10 µM. actives 0.31% (n = 340,000). AID 504490, 2011;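 active = inhibition above a set limit, near 3 SD of compounds lacking own fluorescence, cut at about 54% in these data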;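 note: plate controls were DMSO wells for no effect and 5 µM unlabelled arrestin peptide for full effect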
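System: GST-AP2 R879A glutathione beads; medium: PBS, Tween 20 0.05%, BSA 0.1%; reagent: fluorescein-tagged arrestin peptide at 50 nM final; schedule: pre-incubation 12 min, peptide binding 1 h, room temperature; detection: flow cytometry, FL1 (488/535 nm); read-out: inhibition as reduced fluorescein signal on beads, percent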
Cardio protect: cardioprotection against H2O2-induced cell death, primary screen, uHTS, H9c2 cells, ATPLite luminescence; H9c2 cardiomyocytes, H2O2 injury protection, 2 h; protection from H2O2 cell death, % at 20 µM; actives 0.63% (n = 360,000); AID 588492, 2011;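 active = compounds giving at least 50% protection of heart cells from peroxide-induced death in the single-dose screen, raw or plate-pattern-corrected value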;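 note: 0% = DMSO wells with peroxide and 100% = DMSO wells without peroxide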
FAS-TE inh: FAS thioesterase domain inhibitors, primary screen, biochemical, fluorescence intensity, uHTS; Fatty acid synthase (Homo sapiens), P49327; recombinant FAS-TE, OMFH fluorogenic substrate, fluorescence endpoint; inhibition, % at 15 µM; actives 0.67% (n = 360,000); AID 602261, 2012;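 active = compounds whose normalised, plate-corrected inhibition of enzyme fluorescence in the single-dose primary screen is 50% or more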;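 note: 0% = DMSO with enzyme and 100% = substrate without enzyme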
GRIN3A LBD mod: binders of NR3A ligand-binding domain, primary screen, biophysical, differential scanning fluorimetry, uHTS; NR3A LBD differential scanning fluorimetry, Tm shift; 0% = protein alone, 100% = glycine-bound protein; Tm shift relative to glycine control, % at 25 µM; Glutamate receptor ionotropic, NMDA 3A (GRIN3A) ligand-binding domain; actives 2.5% (n = 340,000);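 active = melting temperature shift of at least 10% of the positive control shift, at one fixed dose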
iPSC survival up: enhancers of single-cell hiPSC survival, primary screen, ATPlite luminescence | 100% = ROCK inhibitor wells, 0% = DMSO | survival enhancement, % at 20 µM | actives 0.044% (n = 360,000) | AID 602274, 2012; in the data active = survival enhancement above about 18%;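 note: cells exposed to compounds for 16 hours before the ATP read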
An asterisk follows results filed as active; nt = no result shown. In the library only some 4% were active in any assay of this set; here they are far more common.

SMILES	SENP1 inh	Arrestin-AP2 inh	Cardio protect	FAS-TE inh	GRIN3A LBD mod	iPSC survival up
CCOc1ccc(Br)cc1C1=CC(=O)C[C@H](c2ccc(OC)cc2)C1	3	10	-3	26	16*	-3
CC(C)(C)OC(=O)N1CCC[C@H]1C(=O)N/N=C/c1cccc2cccnc12	0	27	6	-3	14*	0
C[C@@H]1CCCCO[C@H](CN(C)C(=O)Cc2ccccc2)[C@@H](C)CN([C@H](C)CO)C(=O)c2cc(NC(=O)Nc3ccccc3)ccc2O1	1	nt	9	6	nt	0
CCOC(=O)C1=CCN(S(=O)(=O)c2ccccc2Cl)C1c1cccc(F)c1 (stereo not drawn)	2	nt	-1	6	nt	0
Cc1ccc(S(=O)(=O)N/N=C/c2c[nH]c3ccccc23)cc1	-4	-17	-19	1	31*	1
COCCNC(=O)c1cc2c(c(-c3cccc(-c4cc5ccccc5o4)c3)n1)[C@@H](CCO)N(S(=O)C(C)(C)C)C2 (stereo partly drawn)	-14	nt	2	-6	nt	4
COC(=O)c1sc(NC(=O)/C=C/c2ccccc2Cl)nc1C	2	1	-2	0	19*	0
CCc1nc2ccc(C(=O)N(C)CCN(C)C)cn2c1N(CC)C(=O)NCCc1ccccc1	1	nt	3	-7	nt	0
COc1cc(/C=N/NC(=O)c2nc(-c3ccccc3)n(-c3ccccc3)n2)ccc1O	2	-9	0	-6	-2	1
CCN(c1cccc(C)c1)S(=O)(=O)c1ccc2[nH]c(=O)c(=O)[nH]c2c1	2	-3	0	-5	11*	1
COc1ccc(/C=N/Nc2nonc2N)cc1	3	-2	-1	-5	17*	-1
CC1=C(C(=O)N2CCOCC2)CC(CC(=O)NCC2CCCCC2)C(=O)N1Cc1ccccc1 (stereo not drawn)	1	nt	-3	-7	nt	-1
Cc1ccc(NC(=O)CCC(=O)N/N=C/c2cc([N+](=O)[O-])ccc2O)cc1	2	15	64*	32	0	4
Brc1ccc(/C=N/Nc2nc3ccccc3o2)cc1	2	24	-8	3	28*	-1
Cc1ccc(-n2nnnc2-c2ccccc2)cc1	0	5	-3	-1	-1	0
COc1ccc(OC)c(/C=N/NC(=O)c2cc3c(OC)c(OC)ccc3[nH]2)c1	2	-3	90*	8	-8	1
O=C(N/N=C/c1cc([N+](=O)[O-])ccc1N1CCCCCC1)c1ccccn1	-8	8	10	47	-1	-2
O=c1ccn(C2CCCCC2)c(=O)[nH]1	4	nt	1	-4	nt	-1
COc1ccc(C(=O)/C=C\c2ccc(NC(=O)c3cccs3)cc2)cc1	-107	-5	3	8	23*	-2
O=C(NCc1ccncc1)Nc1cccc([N+](=O)[O-])c1	1	-16	-1	13	-6	1
CCCOc1ccccc1/C=C1\SC(N)=NC1=O	-33	12	-4	-1	2	0
O=C(Nc1cc(-c2ccccc2)cs1)c1ccco1	2	11	-8	10	12*	-1
CC1Oc2ccccc2C=C1/C=N/NC(=O)c1ccccc1 (stereo not drawn)	-4	1	-14	3	-15	-1
O=C(Nc1ccccc1C(=O)Nc1ccccc1C(=O)NCc1ccco1)c1ccco1	-1	-6	52*	20	4	-3
COc1ccc(NC(=O)c2cn(-c3ccccc3)nc2-c2ccncc2)cc1	4	3	9	4	-3	-1
SMILES	SENP1 inh	Arrestin-AP2 inh	Cardio protect	FAS-TE inh	GRIN3A LBD mod	iPSC survival up
CCN(CC)S(=O)(=O)c1ccc(N2CCOCC2)c(NC(=O)c2cc(-c3ccccn3)nc3ccccc23)c1	-2	15	52*	28	0	1
C=CC(C)(C)c1c2occc2c(O)c2ccc(=O)oc12	10	19	-10	0	-4	0
CCOc1ccc(NC(=O)CNc2ccc(C)cc2Cl)cc1	3	1	-6	17	34*	-1
O=C(NNC(=S)Nc1ccc(Cl)c(Cl)c1)c1cccc([N+](=O)[O-])c1	3	20	-11	46	22*	1
O=C(Nc1ccc2c(c1)OCO2)C1Cc2c(-c3ccc4c(c3)OCO4)ccnc2O1 (stereo not drawn)	-2	nt	0	10	nt	-2
NC(=S)N/N=C/c1ccc2ccccc2c1	1	7	-5	-9	18*	-1
CN(C)S(=O)(=O)n1cc(/C=C(\NC(=O)c2ccccc2F)C(=O)NCCN2CCOCC2)c2ccccc21	0	nt	75*	-2	nt	-2
CN(C)c1ccc(/C=N/NC(=O)CCc2c[nH]c3ccccc23)cc1	1	7	-3	-8	16*	1
Cc1ccc2nc(NC(=O)c3ccc(Br)o3)sc2c1	0	14	-16	0	18*	0
COc1cc2c(cc1OC)CN(c1nc(-c3cccnc3)nc3ccccc13)CC2	-16	-1	58*	3	-12	0
COC(=O)Nc1ccc(S(=O)(=O)N2CCC(C(=O)N3CCC(C)CC3)CC2)cc1	4	-7	6	2	0	-1
C/C(=N\NS(=O)(=O)c1ccccc1)c1cccc(NC(=O)c2cccc(Cl)c2)c1	3	-20	-7	16	15*	1
CC(=O)Nc1ccc(N/C(=N\S(=O)(=O)c2ccccc2)c2ccccc2)cc1	-1	-5	12	-4	0	0
CCn1c(/C=C/c2ccc(O)c(O)c2)nc2ccccc2c1=O	-4	30	70*	2	2	-1
Cc1csc(CN(C)C(=O)CC2C(=O)NCCN2Cc2ccccc2C)n1 (stereo not drawn)	-4	nt	11	-1	nt	0
CC(=O)N1CCN(S(=O)(=O)c2cccc(C(=O)NC3CCCC3)c2)CC1	-4	-19	0	-10	7	-2
CCS(=O)(=O)c1ncc(Cl)c(C(=O)Nc2ccccc2OC)n1	2	5	-18	15	1	18
